Holding throughout (type): functional
Experiment [1] concerns Staphylococcus aureus. Put plainly: Antibacterial activity against efflux mediated macrolide-resistant Staphylococcus aureus PK1 by broth microdilution method. The gist of the method: (§1)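 MICs by CLSI broth microdilution with double dilutions, except that Streptococcus medium used 5% horse serum in place of lysed blood. Bacteria were pre-grown on Columbia agar with 5% sheep blood (streptococci) or Mueller–Hinton agar (staphylococci).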
On the technique in general: Dilution methods test growth across graded concentrations, often in twofold steps.

Experiment [2] concerns Streptococcus pneumoniae. Kind of experiment: Antibacterial activity against erythromycin susceptible Streptococcus pneumoniae SP 030 by broth microdilution method. The gist of the method: (§2)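 CLSI broth microdilution with double dilutions in 96-well plates. For streptococci, 5% horse serum replaced lysed blood in the medium. Inocula were grown on Columbia agar with 5% sheep blood for streptococci, Mueller–Hinton chocolate agar for H. influenzae, and Mueller–Hinton agar for staphylococci. Read-out is MIC in mg/L.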

The subject of experiment [3] is Staphylococcus aureus. Put plainly: Antibacterial activity against constitutive-resistant to macrolide, licosamide and streptogramin Staphylococcus aureus PK2 by broth microdilution method. The method, boiled down: as §1
The subject of experiment [4] is Streptococcus pneumoniae. Put plainly: Antibacterial activity against efflux mediated macrolide-resistant Streptococcus pneumoniae Ci137 by broth microdilution method. The gist of the method:
as §1

Experiment [5] deals with Streptococcus pyogenes. Kind of experiment: Antibacterial activity against inducible-resistant to macrolide, licosamide and streptogramin Streptococcus pyogenes Finland 11 by broth microdilution method. The method, boiled down: as §1
A further experiment deals with Enterococcus faecalis. Kind of experiment: Antibacterial activity against Enterococcus faecalis ATCC 29213 by broth microdilution method. The gist of the method: as §2
The subject of experiment [6] is Streptococcus pyogenes. Kind of experiment: Antibacterial activity against efflux mediated macrolide-resistant Streptococcus pyogenes Finland 2 by broth microdilution method. The gist of the method:
as §1

Experiment [7] deals with Staphylococcus aureus. Kind of experiment: Antibacterial activity against Staphylococcus aureus ATCC 13709 by broth microdilution method. The method, boiled down:
as §2

The subject of the next experiment is Haemophilus influenzae. Put plainly: Antibacterial activity against Haemophilus influenzae ATTC 49247 by broth microdilution method. The gist of the method: as §2
The subject of the next experiment is Moraxella catarrhalis. Kind of experiment: Antibacterial activity against Moraxella catarrhalis ATCC 23246 by broth microdilution method. The gist of the method: as §2
The test system of experiment [8] is Staphylococcus aureus. Put plainly: Antibacterial activity against inducible-resistant to macrolide, licosamide and streptogramin Staphylococcus aureus 90265/97 by broth microdilution method. The gist of the method: as §1
The test system of experiment [9] is Streptococcus pyogenes. Kind of experiment: Antibacterial activity against erythromycin susceptible Streptococcus pyogenes 3565 by broth microdilution method. The gist of the method: as §2
Another experiment relates to Escherichia coli. Kind of experiment: Antibacterial activity against Escherichia coli ATCC 25922 by broth microdilution method. The gist of the method:
as §2

Experiment [10] deals with Streptococcus pneumoniae. Put plainly: Antibacterial activity against constitutive-resistant to macrolide, licosamide and streptogramin Streptococcus pneumoniae 58 Spain by broth microdilution method. The method, boiled down: as §1
Experiment [11] relates to Streptococcus pneumoniae. Kind of experiment: Antibacterial activity against inducible-resistant to macrolide, licosamide and streptogramin Streptococcus pneumoniae 134 GR-M by broth microdilution method. The method, boiled down:
as §1

The test system of experiment [12] is Streptococcus pyogenes. Put plainly: Antibacterial activity against constitutive-resistant to macrolide, licosamide and streptogramin Streptococcus pyogenes 166 GR-Micro by broth microdilution method. The gist of the method:
as §1

SMILES strings stand for the structures. In brackets after ≈: the same amount, converted by molar mass.

On to `CC[C@H]1OC(=O)[C@H](C)[C@@H](O[C@H]2C[C@@](C)(OC)[C@@H](O)[C@H](C)O2)[C@H](C)[C@@H](O[C@@H]2O[C@H](C)C[C@H](N(C)C)[C@H]2O)[C@](C)(O)C[C@@H](C)CN(C)[C@H](C)[C@@H](O)[C@]1(C)O` [AZITHROMYCIN], for which the MIC with Staphylococcus aureus [1] is > 64 mg/L; against Streptococcus pneumoniae [2], ≤ 0.125 mg/L; against Staphylococcus aureus [3], > 64 mg/L; in the experiment on Streptococcus pneumoniae [4] it was 8 mg/L (≈ 10.7 µM); against Streptococcus pyogenes [5], 16 mg/L (≈ 21.4 µM); with Enterococcus faecalis it was 4 mg/L (≈ 5.34 µM). Besides, the MIC against Streptococcus pyogenes [6] is 8 mg/L (≈ 10.7 µM); in the experiment with Staphylococcus aureus [7] it was 0.5 mg/L (≈ 0.668 µM); with Haemophilus influenzae, 1 mg/L (≈ 1.34 µM); with Moraxella catarrhalis, ≤ 0.125 mg/L; against Staphylococcus aureus [8], > 64 mg/L; against Streptococcus pyogenes [9] it was ≤ 0.125 mg/L. Further, the MIC with Escherichia coli was 2 mg/L (≈ 2.67 µM); in the experiment on Streptococcus pneumoniae [10], > 64 mg/L; against Streptococcus pneumoniae [11] it was > 64 mg/L; in the experiment on Streptococcus pyogenes [12], > 64 mg/L.
